PP5 inh: inhibitors of human protein phosphatase 5 (PP5). P53041. purified PP5c, OMFP substrate fluorescence. inhibition, % at 6.7 µM. hit rate 0.18% among 320,000;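 active = inhibition above the campaign's mean inhibition across all tested compounds plus 3 SD, cut at about 9.5% in these data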;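 also: 0% = DMSO only and 100% = 100 µM cantharidin control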
Myeloid diff 2: compounds promoting myeloid differentiation. hit rate 1% among 360,000. ER-HoxA9 myeloid progenitors, lysozyme-GFP differentiation, flow cytometry. calls only at 10 µM. AID 624256;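 active = normalized GFP-positive differentiation at or above the plate's own cutoff, the solvent-only control mean plus 3 SD; inconclusive = no clear call, values can overlap the other calls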;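 also: cells exposed to compound for four days before flow analysis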
Fh CTSL1 inh: cathepsin L1 inhibition, PFM18AAP counter-screen; hit rate 0.49% among 300,000; inhibition, % at 5.96 µM; recombinant F. hepatica cathepsin L1, Z-Leu-Arg-MCA fluorescence;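 active = inhibition above the mean of all tested compounds plus 3 SD, set per screening campaign, cut at about 17% in these data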;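 also: 0% = plate median of test compound wells and 100% = 1 µM Z-Phe-Ala-diazomethylketone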
core dimer inh: blocks dimerization of HCV core protein | inhibition, % at 5 µM | TR-FRET GST/Flag-core106 dimerization, 1536-well | hit rate 0.33% among 300,000;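 active = inhibition above the mean of all tested compounds plus 3 SD, set per screening campaign, cut at about 45% in these data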
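assay system = GST-tagged and Flag-tagged HCV core protein residues 1-106 | controls = unlabelled core106 and no-GST-core106 wells | incubation = compound-protein-antibody incubation 4 h at 22.5 °C | probe or stimulus = Eu donor and XL665 acceptor anti-tag antibodies | read-out = % inhibition based on acceptor/donor emission ratio | signal = TR-FRET 671 and 617 nm emission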
PP1 counter: blocks human PP1-alpha phosphatase, a PP5 counter-screen | P62136 | purified PP1alpha, OMFP fluorescence | inhibition, % at 6.7 µM | hit rate 0.9% among 320,000 | AID 2235;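 active = inhibition above the mean inhibition of all tested compounds plus 3 SD, computed separately for each screening campaign, cut at about 15% in these data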
Target sequence (P62136 whole entry, looked up): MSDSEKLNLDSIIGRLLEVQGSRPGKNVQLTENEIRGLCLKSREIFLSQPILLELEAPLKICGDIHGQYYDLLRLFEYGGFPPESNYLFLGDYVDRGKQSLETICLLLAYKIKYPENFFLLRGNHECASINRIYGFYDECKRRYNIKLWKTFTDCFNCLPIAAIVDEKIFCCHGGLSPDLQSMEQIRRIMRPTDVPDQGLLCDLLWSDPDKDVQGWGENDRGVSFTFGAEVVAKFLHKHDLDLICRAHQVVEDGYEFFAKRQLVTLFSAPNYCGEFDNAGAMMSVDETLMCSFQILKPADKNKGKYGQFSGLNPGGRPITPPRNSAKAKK
NadD inh: NadD (S. aureus) enzyme inhibition. inhibition, % at 20 µM. hit rate 0.78% among 360,000. purified NadD enzyme, colorimetric absorbance read-out; in the data active = inhibition above about 26%
Myeloid diff: promotes myeloid progenitor differentiation. shares compounds with Myeloid diff 2. ER-HoxA9 myeloid progenitors, GFP/Mac1 double-positive flow. calls only. hit rate 2% among 2,300. AID 651706;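 active = share of green or green-and-red cells above 9 and 9% in run 1 or 4 and 3% in run 2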
GFP autofluor: flagged as fluorescent in myeloid differentiation counter-screen. fluorescence response, % (no concentration beside the values). hit rate 7.4% among 2,300. ER-HoxA9 myeloid progenitors, no estrogen, GFP autofluorescence flow cytometry; vehicle wells 0%, positive control 100%. shares compounds with Myeloid diff 2;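 active = over 5% cells positive for green fluorescent reporter, or over 2% positive for both it and APC stain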;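 also: range taken on the double positive population between DMSO and positive control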
Starred values were filed as active, the others as inactive; i = inactive; ? = inconclusive; · = no result given; + = active, no number. Hits are enriched below; roughly 3.1% of the tested compounds scored in any of these assays.

SMILES	PP5 inh	Myeloid diff 2	Fh CTSL1 inh	core dimer inh	PP1 counter	NadD inh	Myeloid diff	GFP autofluor
CCN(CC(=O)Nc1c(F)cccc1F)C(=O)CC1CCCCC1	0	i	·	·	0	5	i	2
COc1ccc(C(CNC(=O)c2cc(C)on2)N(C)C)cc1 (stereo not drawn)	1	?	3	0	2	-4	·	·
COc1ccc(CNC(=O)Cc2c(C(=O)O)[nH]c3ccccc23)cc1	2	i	-4	7	-4	1	·	·
c1ccc(Nc2cccc3ccccc23)cc1	·	i	·	·	·	3	i	0
COc1ccc2nc(-c3ccccc3)cc(C(=O)OCC(=O)N3CC(C)OC(C)C3)c2c1 (stereo not drawn)	1	i	·	·	4	-1	·	·
COc1ccc(NC(=O)COC(=O)C2COc3ccccc3O2)cc1OC (stereo not drawn)	·	i	·	·	·	-9	·	·
O=C(COC(=O)c1ccc([N+](=O)[O-])o1)NC1CCCC1	·	i	·	·	·	1	·	·
CC(Oc1ccc(Cl)cc1Cl)C(=O)NCCCn1ccnc1 (stereo not drawn)	0	+	0	1	0	2	i	0
Cc1onc(-c2c(F)cccc2Cl)c1C(=O)NC(C)c1ccccc1 (stereo not drawn)	-3	i	3	-6	-3	-6	·	·
CC(C)N(C(=O)[C@H]1C[C@H](CC(=O)NCc2cccc(C(F)(F)F)c2)C(=O)N2CCc3c([nH]c4cc(-c5ccco5)ccc34)[C@]12C)C(C)C	·	?	·	·	·	9	i	0
CSc1nnc(CCCCCNC(=O)OC(C)(C)C)o1	1	i	1	-1	-5	-8	·	·
Cc1ccccc1CC1(CO)CCCN(Cc2cn[nH]c2-c2ccccc2)C1 (stereo not drawn)	3	i	2	2	4	-4	·	·
CC(=O)Nc1ccc(NC(=O)CSc2nccn2Cc2ccccc2)cc1	4	+	-3	-1	-3	1	i	0
CC(=O)Nc1ccc(S(=O)(=O)N2CCN(CC(O)COc3ccc4ccccc4c3)CC2)cc1 (stereo not drawn)	2	i	0	0	-4	-7	i	0
CCCCSc1nnc(CCCCCNC(=O)OC(C)(C)C)o1	1	+	0	2	0	-5	i	1
CCOc1ccccc1N(CC(=O)NC1CCCCC1)S(=O)(=O)c1ccc(C)cc1	-3	+	2	-3	10	1	i	0
CCOC(=O)c1[nH]c(C)c(C(=O)N2CCCC(Nc3ccc(C)c(C)c3)C2)c1C (stereo not drawn)	2	?	1	-15	-1	1	·	·
O=C(CCC(=O)N1CCN(S(=O)(=O)c2ccccc2)CC1)c1ccc(Br)cc1	·	i	·	·	·	-1	·	·
CCOP(=O)(OCC)/C(C#N)=C/c1ccc([N+](=O)[O-])cc1	2	i	-4	7	0	-5	i	0
Cc1c(Cl)cccc1NC(=O)CSc1ncnc2c1cnn2CCO	·	?	·	·	·	-2	·	·
CCC(C)/C(C)=N/NC(=O)c1ccc(CSc2nc3ccccc3s2)cc1 (stereo not drawn)	6	i	-4	-2	11	12	i	6.1*
NNC(=O)c1ccc(COc2ccc3c(c2)CCC3)o1	2	i	0	0	3	4	·	·
CN1CCc2c(sc(/N=C/c3cccs3)c2C(N)=O)C1	0	i	3	8	-2	13	i	0
CC(C)C[C@H](NC(=O)N1CCn2c1nc1ccccc12)C(=O)N[C@@H](C(=O)O)c1ccccc1	4	+	-2	-3	0	5	i	0
CCOCCn1ccc2c(OCC(=O)Nc3ccc(OC)c(OC)c3)cccc2c1=O	1	i	2	-1	-1	-3	·	·
SMILES	PP5 inh	Myeloid diff 2	Fh CTSL1 inh	core dimer inh	PP1 counter	NadD inh	Myeloid diff	GFP autofluor
N#C/C(=C/c1cccn1-c1cccc(C(=O)O)c1)c1ccc(F)cc1	·	+	·	·	·	2	i	1
CCN(CC)S(=O)(=O)c1ccc2oc(SCC(=O)Nc3cc(C)on3)nc2c1	-1	+	1	0	1	-3	i	1
COc1ccc(-n2c(C)nnc2SCC(=O)N2C(C)CCCC2C)cc1 (stereo not drawn)	0	+	1	-3	-4	4	i	0
C[C@H](NC(=O)c1nc[nH]c1C(=O)N[C@@H](CCCCNC(=O)OC(C)(C)C)C(=O)OC(C)(C)C)C(=O)OCc1ccccc1	9	i	10	-8	11	10	·	·
CC1CCCN(CCCNS(=O)(=O)c2ccc3c(c2)CCN3C(=O)C2CC2)C1 (stereo not drawn)	-2	i	2	-1	-4	6	·	·
O=C(Nc1nc(-c2cccnc2)cs1)c1ccc(S(=O)(=O)N2CCOCC2)cc1	1	i	0	-4	-2	1	i	2
COc1ccc(NC(=O)CN(C)C(=O)CSc2ccc(Br)cc2)cc1	-2	i	·	·	-3	5	·	·
Cc1nnsc1NC(=O)OCc1ccccc1Cl	5	i	-3	0	-3	-7	·	·
Cc1ccn2cc(CCNS(=O)(=O)c3ccc([N+](=O)[O-])cc3)nc2c1	3	i	-3	2	0	-2	·	·
O=C1CC(c2cc(-c3ccccc3)no2)C1	2	i	-4	7	7	-3	·	·
Brc1ccc(CN2CCCCCC2)cc1	0	i	1	4	3	2	·	·
CCOC(=O)c1ccc(N2C(=O)CC(N(C)CCc3ccc(OC)c(OC)c3)C2=O)cc1 (stereo not drawn)	-2	i	-1	2	3	-4	i	0
COc1ccc(NC(=O)c2ccc3c(c2)S(=O)(=O)N=C2CCCCCN23)cc1S(N)(=O)=O	·	i	·	·	·	3	·	·
C[C@H](CO)N1C[C@H](C)[C@H](CN(C)S(=O)(=O)c2cccc(F)c2)Oc2cc(Br)ccc2S1(=O)=O	·	i	·	·	·	-4	·	·
Cc1ccc(-c2noc(CN(C(=O)CCN3C(=O)c4ccccc4C3=O)C(C)C)n2)cc1	1	+	-2	8	1	-9	i	0
CCCCC[C@H](C)N1C[C@H](COCc2ccccc2)Oc2cc(N3CCC[C@H]3COC)ccc2S1(=O)=O	·	i	·	·	·	-4	·	·
COc1ccccc1CNC(=O)CN(C)Cc1ccc(SC)cc1	4	i	-1	3	1	-3	·	·
